Among the data in ChEMBL document CHEMBL4043176, “Synthesis of 3-[4-(dimethylamino)phenyl]alkyl-2-oxindole derivatives and their effects on neuronal cell death” (Bioorg Med Chem Lett, 2017) are Activity and IC50 values, retold here.

For series [1], the system named is HT-22. In words: Cytotoxicity against mouse HT22 cells up to 100 uM after 24 hrs by LDH-release assay. The series is classed as cell-based. Conditions: ht-22, 24 h. The gist of the method: (§1)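 HT22 cells exposed to compound alone, without glutamate (cytotoxicity tested up to 100 µM). Cell injury is read as lactate dehydrogenase released into the culture medium, measured with a cytotoxicity detection kit. LDH from control cultures is set at 100%.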

Series [2] deals with HT-22. Briefly: Neuroprotective activity against glutamate-induced neuronal cell death in mouse HT22 cells at 25 to 50 uM after 24 hrs by LDH-release assay relative to control. In kind it is functional. The gist of the method:
(§2)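 HT22 cells exposed to 10 mM glutamate together with compound at 25 or 50 µM for 24 h. Cell death read as LDH released into the culture medium (cytotoxicity detection kit). Control is LDH release from cells incubated without glutamate, set at 100%.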

Series [3] relates to HT-22. In words: Neuroprotective activity against glutamate-induced neuronal cell death in mouse HT22 cells after 24 hrs by LDH-release assay. In kind it is functional, cell-based. As to conditions: HT-22, 24 h. In short, it runs like this: (§3)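 HT22 cells co-incubated 24 h with 10 mM glutamate plus compound at 0, 1.0, 2.5, 5.0, 10 or 25 µM. Cell death is read as LDH released into the medium. Control-culture LDH is set at 100%. IC50 values were estimated from this low-dose series; for some compounds, approximate IC50s were corrected by subtracting suppression of basal, glutamate-independent death.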

The test system of series [4] is HT-22. Briefly: Neuroprotective activity against glutamate-induced neuronal cell death in mouse HT22 cells at 1 to 25 uM after 24 hrs by LDH-release assay relative to control. In kind it is functional, cell-based. In short, it runs like this:
as §3

In series [5] the test system is HT-22. Briefly: Neuroprotective activity against glutamate-induced neuronal cell death in mouse HT22 cells at 2.5 to 10 uM after 24 hrs by LDH-release assay relative to control. The series is classed as functional, cell-based. In short, it runs like this: as §3
Series [6] deals with HT-22. Briefly: Neuroprotective activity against glutamate-induced neuronal cell death in mouse HT22 cells at 2.5 to 5 uM after 24 hrs by LDH-release assay relative to control. In kind it is functional, cell-based. The gist of the method:
as §3

Series [7] concerns HT-22. Briefly: Cytotoxicity against mouse HT22 cells after 24 hrs in absence of glutamate by LDH-release assay relative to control. In kind it is ADME, cell-based. Conditions: ht-22, 24 h. In short, it runs like this: as §1
For series [8], the system named is HT-22. Briefly: Neuroprotective activity against glutamate-induced neuronal cell death in mouse HT22 cells at 25 uM after 24 hrs by LDH-release assay relative to control. The series is classed as functional. The gist of the method:
as §2

Series [9] has as its system HT-22. In words: Neuroprotective activity against glutamate-induced neuronal cell death in mouse HT22 cells at 50 uM after 24 hrs by LDH-release assay relative to control. In kind it is functional, cell-based. The gist of the method: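 HT22 cells treated 24 h with 10 mM glutamate and compound at 0, 25 or 50 µM. Cell death is read as lactate dehydrogenase released into the culture medium, measured with a cytotoxicity detection kit. LDH of control cultures is set at 100%.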

The subject of series [10] is HT-22. Briefly: Neuroprotective activity against glutamate-induced neuronal cell death in mouse HT22 cells at 1 to 10 uM after 24 hrs by LDH-release assay relative to control. The series is classed as functional, cell-based. The gist of the method: as §3

The source made the active and inactive calls. The calls are words filed in the database; no cut-off is given here.

With `CN(C)CCCCCCCC1(C)C(=O)Nc2ccccc21` (centres undefined), the Activity entry with HT-22 [1] was “Non-Toxic”. In the series with HT-22 [2], the result was inactive.
With `CN(C)c1ccc(CCCC2C(=O)Nc3ccc(C(F)(F)F)cc32)cc1` (centres undefined), in the series with HT-22 [1], the Activity result was “Non-Toxic”.
On to `COc1ccc2c(c1)C1(CCN(c3ccccc3)CC1)C(=O)N2`, for which, in the series on HT-22 [1], the Activity result is listed as “Non-Toxic”. Also, the result in the series with HT-22 [2] was inactive.
For the compound `COc1ccc2c(c1)C(C)(CCCc1ccc(N(C)C)cc1)C(=O)N2CC(=O)N(C)C` (centres undefined), the Activity result with HT-22 [1] was “Non-Toxic”.
Turning to `COCCOc1ccc2c(c1)C(C)(CCCc1ccc(N(C)C)cc1)C(=O)N2` (centres undefined), the Activity entry in the series on HT-22 [1] is “Non-Toxic”.
On the same count and under the same terms, next, `COc1ccc(N2C(=O)C(C)(CCCc3ccc(N(C)C)cc3)c3ccccc32)cc1` (centres undefined): “Non-Toxic”.
For the compound `CN(C)c1ccc(CC2C(=O)Nc3ccccc32)cc1` (racemic), in the series on HT-22 [3], the IC50 was 7.1 µM. Also, the Activity entry in the series on HT-22 [1] is given as “Non-Toxic”. In addition, the outcome in the series on HT-22 [2] and with HT-22 [4] was Active.
For `CN(C)c1ccc(CCCC2C(=O)Nc3ccccc32)cc1` (racemic), the result with HT-22 [5] and with HT-22 [2] was Active. In addition, the IC50 with HT-22 [3] was 5.5 µM. Also, in the series with HT-22 [1], the Activity result is given as “Non-Toxic”.
On to `CN(Cc1ccccc1)c1ccc(CCCC2(C)C(=O)Nc3ccccc32)cc1` (racemic), for which, in the series on HT-22 [1], the Activity result was “Non-Toxic”. Further, the outcome with HT-22 [2] was Active.
In the same order, the values of `CN(C)c1ccc(CCCCC2C(=O)Nc3ccccc32)cc1` (racemic) are “Non-Toxic” and “Active”.
Take `COc1ccc2c(c1)C(C)(CCCc1ccc(N(C)C)cc1)C(=O)N2` (racemic) [listing 1 of 2 here]: the Activity result in the series on HT-22 [1] was “Non-Toxic”.
As to `COc1ccc2c(c1)C(C)(CCOc1ccc(N(C)C)cc1)C(=O)N2` (racemic), in the series on HT-22 [1], the Activity entry is “Non-Toxic”. Further, the result with HT-22 [2] was Active.
In the same order, the values of `COc1ccc2c(c1)C(C)(CCCc1ccc(N(C)C)cc1)C(=O)N2CC(=O)O` (racemic) are “Non-Toxic” and “inactive”.
Consider `CN(C)c1ccc(CCCC2(C)C(=O)Nc3ccc(O)cc32)cc1` (racemic), for which, in the series on HT-22 [6], the result was Active. For the same compound, half-maximal inhibition in the series with HT-22 [3] (IC50) required 1.9 µM. The Activity result in the series on HT-22 [1] is recorded as “Non-Toxic”; with HT-22 [2] it was greater than 100%; in the series with HT-22 [7] it was “Non-Toxic”.
Regarding `CN(CCCCCC1C(=O)Nc2ccccc21)c1ccccc1` (racemic), in the series with HT-22 [1], the Activity entry was “Non-Toxic”. Also, the result in the series on HT-22 [2] was Active.
Regarding `CCN(CC)c1ccc(CCCC2C(=O)Nc3ccccc32)cc1` (racemic), the values for the Activity entry with HT-22 [1], in the series on HT-22 [2] and in the series with HT-22 [7] were “Non-Toxic”, greater than 100% and “Non-Toxic”, respectively.
On to `CN(C)c1ccc(CCCC2(C)C(=O)Nc3ccccc32)cc1` (racemic), for which the Activity result in the series with HT-22 [1] is recorded as “Non-Toxic”; in the series with HT-22 [2], greater than 100%; in the series with HT-22 [7], “Non-Toxic”.
As for `CN(C)c1ccc(CCC2C(=O)Nc3ccccc32)cc1` (racemic), in the series with HT-22 [8], the result was inactive. Further, in the series on HT-22 [1], the Activity result is “Non-Toxic”. In addition, the outcome in the series with HT-22 [9] was Active.
Take `CN(C)c1ccc(C(C)(C)CC2C(=O)Nc3ccccc32)cc1` (racemic): in the series on HT-22 [1], the Activity entry is “Non-Toxic”.
In the case of `CN(C)c1ccc(CCCC2C(=O)N(C)c3ccccc32)cc1` (racemic), the results for the Activity result in the series on HT-22 [1], in the series on HT-22 [2] and in the series on HT-22 [7] were “Non-Toxic”, greater than 100% and “Non-Toxic”, respectively.
For the compound `CN(C)c1ccc(C(=O)NCCC2C(=O)Nc3ccccc32)cc1` (racemic), the Activity entry with HT-22 [1] is reported as “Non-Toxic”. Besides, the result in the series with HT-22 [2] was inactive.
Regarding `CN(C)c1cccc(CCCC2C(=O)Nc3ccccc32)c1` (racemic), the figures for the Activity entry in the series with HT-22 [1], in the series on HT-22 [2] and with HT-22 [7] were “Non-Toxic”, greater than 100% and “Non-Toxic”, respectively.
For the compound `CN(C)c1ccc(CCCC2(C)C(=O)Nc3ccc(F)cc32)cc1` (racemic), in the series on HT-22 [10], the result was Active. This compound also returned a half-maximal inhibitory concentration (IC50) in the series on HT-22 [3] of 1.2 µM. Further, the Activity result with HT-22 [1] is listed as “Non-Toxic”; in the series on HT-22 [2], greater than 100%; in the series with HT-22 [7], “Non-Toxic”.
In the case of `COc1ccc2c(c1)C(C)(CCCc1ccc(N(C)C)cc1)C(=O)N2` (racemic) [listing 2 of 2 here], the outcome with HT-22 [2] was Active.
On to `COc1ccc2c(c1)C(C)(CCCc1ccc(N(C)C)cc1)C(=O)N2` (stereo in doubt; 8a), for which, in the series on HT-22 [2], the result was Active.
With `COc1ccc2c(c1)C(C)(CCCc1ccc(N(C)C)cc1)C(=O)N2` (stereo in doubt; 8b), the outcome in the series with HT-22 [2] was Active.
In the series on HT-22 [8], `O=C1O[C@H]([C@@H](O)CO)C(O)=C1O` [ASCORBIC ACID] gave an Activity of 50%.

The term IC50 denotes the point on the concentration scale where inhibition reaches its midpoint. High values mean weaker potency, low ones greater potency.
